The values that follow come from ChEMBL document CHEMBL4376902, “CN128: A New Orally Active Hydroxypyridinone Iron Chelator” (J Med Chem, 2020).

Series [1] relates to Rattus norvegicus. Kind of series: Iron scavenging activity in 59Fe-ferritin-loaded rat assessed as iron mobilization level at 150 to 450 umol/kg, po dosed 1 hr after 59Fe-ferritin injection and measured 24 hrs after 59Fe-ferritin injection by gamma counting method relative to control. In kind it is functional, organism-based. The method, boiled down: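 Male SD rats, 300 g, fasted overnight, given about 1 μC 59Fe-ferritin i.v. under isoflurane. Chelator gavaged 1 h later, then rats housed in metabolic cages; food returned 1 h after dosing. Killed 24 h after 59Fe-ferritin. Urine, faeces, liver and gut gamma-counted. 8 rats per condition.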

Series [2] is described as follows: Acid dissociation constant, pKa1 of the compound over pH 1.8 to 11.0 by spectrophotometric titration method. In kind it is physicochemical. The procedure, abridged: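 Automated spectrophotometric titration with 0.1 M KOH in 0.1 pH-unit steps. Reading accepted as stable when drift was <0.01 pH unit after a 1.5 min incubation. 10 mm path length cuvette. Spectra fitted by computer to obtain the pKa values.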

Series [3] is described as follows: Lipophilicity coefficient, logP of the compound in Tris buffer at pH 7.0 (100 mM/n-octanol). In kind it is physicochemical. The procedure, abridged:
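Octanol/water partition measured between n-octanol and 100 mM Tris buffer, pH 7.0.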

Series [4] can be described thus: Drug metabolism in human liver microsomes assessed as glucuronidation incubated for 1 hr relative to deferiprone. In kind it is ADME, Microsome. The method, boiled down:
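Compound incubated 1 h with rat or human liver microsomes, n = 4, mean ± SD. Glucuronide formed given as percentage of total chelator added. Oxidative metabolism assessed separately.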
(Liver microsomes are a subcellular fraction often used to study metabolism.)

Series [5] is described as follows: Drug metabolism in human liver microsomes assessed as oxidative metabolism incubated for 1 hr relative to deferiprone. In kind it is ADME, Microsome.
The nature of series [6]: Drug metabolism in rat bile assessed as (2S,3S,4S,5R,6R)-3,4,5-trihydroxy-6-[(2R)-2-(3-hydroxy-2-methyl-4-oxo-1-pyridyl)-3-phenylpropoxy]tetrahydropyran-2-carboxylic acid/(2S,3S,4S,5R,6S)-6-[[1-[(1R)-1-benzyl-2-hydroxyethyl]-2-methyl-4-oxo-3-pyridyl]oxy]-3,4,5-trihydroxy-tetrahydropyran-2-carboxylic acid ratio formation at 150 umol/kg, po measured over 8 hrs by LC/TOF/MS/MS analysis. In kind it is ADME, organism-based. The settings on record: in vivo. The method, boiled down:
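Bile collected from rats after an oral dose of 150 μmol/kg. Metabolites characterised by β-glucuronidase hydrolysis and LC-TOFMS/MS. M2/M1 ratio followed over 8 h.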

Series [7] deals with T1, Cytochrome P450 1A2 (Homo sapiens, UniProt P05177).
T1 sequence (P05177 whole entry): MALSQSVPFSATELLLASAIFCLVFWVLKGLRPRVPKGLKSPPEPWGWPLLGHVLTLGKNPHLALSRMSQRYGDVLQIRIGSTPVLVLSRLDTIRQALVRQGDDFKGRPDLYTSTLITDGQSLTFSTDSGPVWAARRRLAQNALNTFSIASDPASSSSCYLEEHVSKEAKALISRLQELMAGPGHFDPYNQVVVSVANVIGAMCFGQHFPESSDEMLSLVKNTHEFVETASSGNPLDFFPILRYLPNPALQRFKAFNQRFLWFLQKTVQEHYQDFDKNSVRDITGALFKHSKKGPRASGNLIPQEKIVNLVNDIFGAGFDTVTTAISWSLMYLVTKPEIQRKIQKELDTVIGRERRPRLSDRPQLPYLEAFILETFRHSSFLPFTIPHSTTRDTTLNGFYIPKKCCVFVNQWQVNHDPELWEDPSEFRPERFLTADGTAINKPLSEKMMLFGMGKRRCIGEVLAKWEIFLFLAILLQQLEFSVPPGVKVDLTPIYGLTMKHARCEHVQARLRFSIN
Kind of series: Inhibition of CYP1A2 in human liver microsomes. In kind it is ADME.

The target of series [8] is Cytochrome P450 2C9 (Homo sapiens, UniProt P11712). Kind of series: Inhibition of CYP2C9 in human liver microsomes. In kind it is ADME.
The target in series [9] is Cytochrome P450 2D6 (Homo sapiens, UniProt P10635). Kind of series: Inhibition of CYP2D6 in human liver microsomes. In kind it is ADME.
Series [10] deals with Cytochrome P450 3A5 (Homo sapiens, UniProt P20815). Kind of series: Inhibition of CYP3A5 in human liver microsomes. In kind it is ADME.
Series [11] can be described thus: Ratio of drug level in intestine to plasma in rat at 150 umol/kg, po measured within 10 mins by LC-MS/MS analysis. In kind it is ADME, organism-based. The conditions noted are these: intestine and plasma. The method, boiled down:
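SD rats (half male, half female, n = 6 per group) given a single oral 150 μmol/kg dose. Killed at 10 min, 30 min, 2 h or 6 h; tissues washed in saline, weighed and homogenised in acetonitrile/water 1:9 (125 mg/mL). Tissue levels compared with plasma.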

Series [12] in a line: Drug level in rat liver at 150 umol/kg, po measured measured up to 6 hrs by LC-MS/MS analysis. In kind it is ADME, organism-based. The settings on record: in vivo. The procedure, abridged: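 Single oral dose of 150 μmol/kg to SD rats, half male and half female, n=6 per group. Rats decapitated at 10 min, 30 min, 2 h and 6 h. Tissues dissected, saline-washed, weighed and homogenised in acetonitrile/water 1:9 (125 mg/mL). Drug level measured against plasma; mean ± SE.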

Series [13] in a line: Binding affinity to Mg2+ ion assessed as affinity constant by spectrophotometric titration method.
Series [14] in a line: Binding affinity to Al3+ ion assessed as affinity constant by spectrophotometric titration method.
Series [15] concerns Rattus norvegicus. Kind of series: Iron scavenging activity in iron-overloaded rat assessed as iron removal efficacy at 75 to 1200 umol/kg, po. In kind it is functional, organism-based. The method, boiled down:
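Male SD rats (300 g), fasted overnight, given about 1 μC 59Fe-ferritin i.v. under isoflurane; chelator by oral gavage 1 h later; doses 75, 150, 300, 600 and 1200 μmol/kg. Rats housed in metabolic cages, food returned 1 h post-dose; killed 24 h after ferritin injection. Urine, faeces, liver and gut gamma-counted. Iron removal expressed as % efficacy.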

Series [16] can be described thus: Toxicity in iron-overloaded rat assessed as drug tolerability at 75 to 1200 umol/kg, po. The settings on record: in vivo.
Series [17] in a line: Cmax in Sprague-Dawley rat at 75 umol/kg, po measured up to 1440 mins by LC/MS/MS analysis. In kind it is ADME, organism-based. Also noted: dose 75 umol/kg, route oral. The settings on record: in vivo.
The nature of series [18]: Cmax in Sprague-Dawley rat at 300 umol/kg, po measured up to 1440 mins by LC/MS/MS analysis. In kind it is ADME, organism-based. Also noted: dose 300 umol/kg, route oral. The settings on record: in vivo.
Series [19] can be described thus: Oral bioavailability in Sprague-Dawley rat at 75 umol/k measured up to 1440 mins by LC/MS/MS analysis. In kind it is ADME, organism-based. The conditions noted are these: in vivo, 75 umol/kg. The method, boiled down: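 Sprague-Dawley rats (200-250 g, half male, half female, n = 8 per route), fasted about 12 h. Dosed i.v. via tail vein at 75 μmol/kg or orally at 75-600 μmol/kg. Heparinised blood taken 0-1440 min; plasma protein-precipitated with acetonitrile and assayed by LC/MS/MS; bioavailability from oral vs i.v. exposure.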

A short description of series [20]: Toxicity in Sprague-Dawley rat assessed as induction of mortality at 200 mg/kg, po dosed once daily for 2 months as 5 days per week schedule. In kind it is organism-based. The conditions noted are these: in vivo, 120 h.
The subject of series [21] is Mus musculus. Kind of series: Toxicity in mouse assessed as reduction in eosinophils counts at 200 mg/kg, po dosed once daily for 2 months as 5 days per week schedule. The settings on record: in vivo, 120 h.

Sequence of Cytochrome P450 2D6 (P10635 whole entry): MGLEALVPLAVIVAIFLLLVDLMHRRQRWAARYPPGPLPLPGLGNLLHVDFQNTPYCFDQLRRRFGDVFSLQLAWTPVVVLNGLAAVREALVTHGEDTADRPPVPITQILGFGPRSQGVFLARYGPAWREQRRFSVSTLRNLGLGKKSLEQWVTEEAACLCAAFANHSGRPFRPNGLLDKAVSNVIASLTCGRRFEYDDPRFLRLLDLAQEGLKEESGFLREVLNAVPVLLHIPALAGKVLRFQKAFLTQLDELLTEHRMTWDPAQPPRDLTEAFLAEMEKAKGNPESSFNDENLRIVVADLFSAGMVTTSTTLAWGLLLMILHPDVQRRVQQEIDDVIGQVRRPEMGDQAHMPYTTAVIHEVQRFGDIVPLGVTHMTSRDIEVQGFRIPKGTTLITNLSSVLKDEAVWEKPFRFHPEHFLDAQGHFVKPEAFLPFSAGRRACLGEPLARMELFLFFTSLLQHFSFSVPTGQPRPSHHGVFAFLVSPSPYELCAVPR
Sequence of Cytochrome P450 2C9 (P11712 whole entry): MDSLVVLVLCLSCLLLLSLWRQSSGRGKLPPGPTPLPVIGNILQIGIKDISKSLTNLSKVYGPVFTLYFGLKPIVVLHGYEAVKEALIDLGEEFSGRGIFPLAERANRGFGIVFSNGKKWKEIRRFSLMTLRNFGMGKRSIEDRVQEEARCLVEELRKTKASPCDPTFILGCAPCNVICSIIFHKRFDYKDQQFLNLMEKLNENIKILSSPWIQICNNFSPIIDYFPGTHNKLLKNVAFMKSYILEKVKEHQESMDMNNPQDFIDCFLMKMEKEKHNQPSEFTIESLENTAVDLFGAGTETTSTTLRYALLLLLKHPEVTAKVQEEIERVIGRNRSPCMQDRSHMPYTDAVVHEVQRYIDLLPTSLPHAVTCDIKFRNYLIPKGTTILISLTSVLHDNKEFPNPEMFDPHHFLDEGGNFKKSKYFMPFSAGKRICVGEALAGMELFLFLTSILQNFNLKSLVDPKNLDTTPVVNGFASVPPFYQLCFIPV
Sequence of Cytochrome P450 3A5 (P20815 whole entry): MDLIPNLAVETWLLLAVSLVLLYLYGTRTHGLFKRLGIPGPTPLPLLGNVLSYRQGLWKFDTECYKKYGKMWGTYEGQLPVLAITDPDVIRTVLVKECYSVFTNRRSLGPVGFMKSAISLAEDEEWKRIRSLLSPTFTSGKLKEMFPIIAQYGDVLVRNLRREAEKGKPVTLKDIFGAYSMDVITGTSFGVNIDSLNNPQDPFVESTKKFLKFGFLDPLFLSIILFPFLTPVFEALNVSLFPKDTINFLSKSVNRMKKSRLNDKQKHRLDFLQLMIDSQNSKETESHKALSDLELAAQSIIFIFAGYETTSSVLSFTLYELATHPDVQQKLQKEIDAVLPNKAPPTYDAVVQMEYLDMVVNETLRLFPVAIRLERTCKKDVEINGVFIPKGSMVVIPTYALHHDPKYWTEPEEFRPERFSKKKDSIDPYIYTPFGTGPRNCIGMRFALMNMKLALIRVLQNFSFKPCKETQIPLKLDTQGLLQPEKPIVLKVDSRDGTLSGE

As usually defined, the pKa is the pH at which an ionisable group is half protonated. Higher therefore signals a weaker acid or stronger base. One may read the logD as the decadic logarithm of the distribution of all forms, ionised or not, between an organic phase and buffer at a given pH. Higher therefore signals a more lipophilic compound. Broadly, the IC50 is the point on the concentration scale where inhibition reaches its midpoint. High values mean weaker potency, low ones greater potency. What is called Kp is the ratio of the level in a tissue or fluid to that in plasma or blood. The Cmax is the maximum level reached in the sampled fluid or tissue. The bioavailability is the share of a dose that reaches the circulation, judged against a reference dose that is usually intravenous. Take `Cc1c(O)c(O)cc[n+]1[C@@H](CO)Cc1ccccc1.[Cl-]`: the Activity result in series [1] was “Dose-dependent effect”; in series [15] it was “Dose-dependent effect”; in series [16] it was “Non-Toxic”; in series [20], “Non-Toxic”; in series [21], “Non-Toxic”. The compound also registered a pKa in series [2] of 3.26. Moreover, in series [3], the logD was 0.62. The Drug metabolism result in series [4] and in series [5] was “Metabolite_Detected” in each case. In series [6], the Ratio lay within 2.3 to 6.9. Moreover, the IC50 in series [7], in series [8], in series [9] and in [10] was > 200 µM in each case. In addition, in [11], the Kp at 10 min was 3.3 to 8.8. Besides, the Drug uptake result in series [12] is recorded as “Not Active”. The log K in series [13] was 9.12; in series [14] it was 12.2. In [14], the K is 13 pM. The Cmax in series [17] was found to be 8670 ng/mL; in series [18], 41900 ng/mL. Further, the bioavailability in [19] was 82.6%.
